Series [1] deals with RAW264.7. The series is described as follows: Antiinflammatory activity in mouse RAW264.7 cells assessed as inhibition of LPS-induced nitric oxide production preincubated for 3 hrs followed by LPS addition and measured after 24 hrs by griess assay. The format is functional, cell-based. In outline: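 RAW264.7 cells in 96-well plates were exposed to compounds over 0–100 µM for 3 h, then to LPS 1 µg/mL for 24 h. Controls were DMSO without LPS (vehicle) and DMSO with LPS (model). Nitrite in the medium was read with Griess reagent at 540 nm. Percent inhibition was calculated and IC50 derived; hydrocortisone was the positive control.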
For orientation: Nitrite, measured by Griess reagent, commonly stands in for NO production.

Series [2] concerns RAW264.7. The series is described as follows: Cytotoxicity against mouse RAW264.7 cells assessed as effect on cell viability at 3.125 to 100 uM after 24 hrs by CCK8 assay. The format is cell-based. The following applies: raw264.7, 24 h. The method, boiled down:
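Cells were grown in DMEM with 10% FBS and penicillin/streptomycin at 37 °C, 5% CO2. For the assay they were seeded at 5×10^4 cells/well and exposed in serum-free medium to a range of compound concentrations for 24 h, with DMSO as vehicle. Viability was read by CCK-8, in triplicate.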
A general note: Tetrazolium assays rely on reduction of a dye to a coloured formazan, in cell work by metabolically active cells.

Series [3] relates to RAW264.7. The experiment in a line: Antiinflammatory activity in mouse RAW264.7 cells assessed as inhibition of LPS-induced IL1beta production preincubated for 3 hrs followed by LPS addition and measured after 24 hrs by ELISA. The format is functional, cell-based. In outline:
(§1)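 Cells in 96-well plates were pretreated with DMSO or compound at 5, 10 and 20 µM for 3 h, then stimulated with LPS 1 µg/mL for 24 h. IL-1β and IL-6 in the medium were quantified by commercial ELISA, with OD read at […]. Results are mean ± SD of at least three independent experiments.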

In series [4] the test system is RAW264.7. The series is described as follows: Antiinflammatory activity in mouse RAW264.7 cells assessed as inhibition of LPS-induced IL6 production preincubated for 3 hrs followed by LPS addition and measured after 24 hrs by ELISA. The format is functional, cell-based. In outline:
as §1
A general note: ELISA stands for enzyme-linked immunosorbent assay.

For series [5], the system named is RAW264.7. The experiment in a line: Antiinflammatory activity in mouse RAW264.7 cells assessed as inhibition of LPS-induced iNOS expression at 5 to 20 uM preincubated for 3 hrs followed by LPS addition and measured after 24 hrs by Western blot analysis. The format is functional. The method, boiled down: (§2)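 RAW264.7 cells in 6-well plates were pretreated as for ELISA, then given LPS 1 µg/mL for 24 h and lysed with protease inhibitors. 30 µg total protein was run on 10% SDS-PAGE and blotted to nitrocellulose, blocked in 5% skim milk, and probed overnight at 4 °C. Primary antibodies were iNOS 1:200; COX-2, NF-κB, IκBα and p-IκBα 1:2000; β-actin 1:2000 as reference. Detection used HRP secondary and ECL; data from ≥3 independent experiments.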

The subject of series [6] is RAW264.7. The series is described as follows: Antiinflammatory activity in mouse RAW264.7 cells assessed as inhibition of LPS-induced COX2 expression at 5 to 20 uM preincubated for 3 hrs followed by LPS addition and measured after 24 hrs by Western blot analysis. The format is functional, cell-based. In outline:
as §2

Series [7] deals with T1, NF-kappa-B inhibitor alpha (Mus musculus) (UniProt Q9Z1E3).
T1 sequence (whole entry): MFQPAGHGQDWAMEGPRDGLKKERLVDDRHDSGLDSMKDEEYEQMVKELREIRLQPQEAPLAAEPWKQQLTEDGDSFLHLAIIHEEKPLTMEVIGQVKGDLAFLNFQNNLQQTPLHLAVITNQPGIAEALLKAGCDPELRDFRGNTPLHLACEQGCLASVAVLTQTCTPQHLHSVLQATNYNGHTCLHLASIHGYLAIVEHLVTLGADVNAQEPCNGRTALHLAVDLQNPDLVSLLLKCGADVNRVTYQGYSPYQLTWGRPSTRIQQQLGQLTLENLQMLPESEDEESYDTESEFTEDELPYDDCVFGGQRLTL
The experiment in a line: Inhibition of LPS-induced IkappaBalpha phosphorylation in mouse RAW264.7 cells at 5 to 20 uM preincubated for 3 hrs followed by LPS addition and measured after 24 hrs by Western blot analysis. The series is classed as cell-based. The method, boiled down: as §2

Series [8] concerns RAW264.7. The experiment in a line: Inhibition of LPS-induced IkappaBalpha expression in mouse RAW264.7 cells at 5 to 20 uM preincubated for 3 hrs followed by LPS addition and measured after 24 hrs by Western blot analysis. The format is functional, cell-based. In outline:
as §2

The test system of series [9] is RAW264.7. The series is described as follows: Inhibition of LPS-induced NFkappaB expression in mouse RAW264.7 cells at 5 to 20 uM preincubated for 3 hrs followed by LPS addition and measured after 24 hrs by Western blot analysis. The series is classed as functional, cell-based. In outline: as §2
For series [10], the target named is Transcription factor p65 (Mus musculus) (UniProt Q04207). The series is described as follows: Inhibition of LPS-induced NFkappaB p65 nuclear translocation in mouse RAW264.7 cells at 10 uM preincubated for 2 hrs followed by LPS-stimulation and measured after 12 hrs by DAPI staining based immunofluorescence microscopic analysis. The format is cell-based. The method, boiled down:
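Cells grown in glass chambers were pretreated with DMSO or compound for 2 h, then given LPS 1 µg/mL for 12 h. They were fixed in 4% paraformaldehyde for 15 min, permeabilized with 0.25% Triton X-100, and labelled with p65 antibody plus AlexaFluor488 secondary. Nuclei were stained with DAPI at 37 °C for 30 min in the dark, and cells were imaged by fluorescence microscopy.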

Each structure is given as a SMILES string. Active and inactive are the calls of the source. The rule behind the calls is not given here. Bounds are passed on as bounds.

Chain of Transcription factor p65 (Mus musculus) (Q04207 whole entry): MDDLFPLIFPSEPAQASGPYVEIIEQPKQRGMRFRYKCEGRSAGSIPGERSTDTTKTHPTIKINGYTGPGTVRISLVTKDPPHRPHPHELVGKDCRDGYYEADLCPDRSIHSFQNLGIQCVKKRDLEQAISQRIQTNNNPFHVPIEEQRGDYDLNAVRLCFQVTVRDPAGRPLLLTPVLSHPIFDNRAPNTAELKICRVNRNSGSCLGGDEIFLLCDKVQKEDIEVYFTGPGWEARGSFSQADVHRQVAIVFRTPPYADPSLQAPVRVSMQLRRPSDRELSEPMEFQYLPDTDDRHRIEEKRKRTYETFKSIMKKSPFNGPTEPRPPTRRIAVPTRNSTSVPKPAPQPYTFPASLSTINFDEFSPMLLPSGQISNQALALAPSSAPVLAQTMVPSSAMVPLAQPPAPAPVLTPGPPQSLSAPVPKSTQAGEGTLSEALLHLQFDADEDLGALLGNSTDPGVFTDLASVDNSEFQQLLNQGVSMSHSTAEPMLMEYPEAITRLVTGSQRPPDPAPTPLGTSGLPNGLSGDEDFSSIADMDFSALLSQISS

On to `C=C1CCC2[C@](C)(CO)[C@H](O)CC[C@@]2(C)[C@@H]1CCOc1ccc(Br)cc1` (stereo partly drawn), for which the IC50 (as a rule, the concentration that gives 50% inhibition) in the series with RAW264.7 [1] is 40.2 µM.
Turning to `C=C1CCC2[C@](C)(CO)[C@H](O)CC[C@@]2(C)[C@@H]1CCOC(=O)c1ccccc1[N+](=O)[O-]` (stereo partly drawn), the IC50 in the series on RAW264.7 [1] stood at 35.2 µM.
As to `C=C1CCC2[C@](C)(CO)[C@H](O)CC[C@@]2(C)[C@@H]1CCOc1ccc2oc(-c3ccccc3)cc(=O)c2c1` (stereo partly drawn), the IC50 in the series with RAW264.7 [1] is > 100 µM.
Same read-out and setting: the figure for `C=C1CCC2[C@](C)(CO)[C@H](O)CC[C@@]2(C)[C@@H]1CCn1cncn1` (stereo partly drawn) is > 100 µM.
For the molecule `C=C1CCC2[C@](C)(CO)[C@H](O)CC[C@@]2(C)[C@@H]1CCOc1ccc2ccc(=O)oc2c1` (stereo partly drawn), in the series on RAW264.7 [1], the IC50 was > 50 µM.
Consider `C=C1CCC2[C@](C)(CO)[C@H](O)CC[C@@]2(C)[C@@H]1CCn1cnc2c(N)ncnc21` (stereo partly drawn), for which, in the series with RAW264.7 [1], the IC50 was > 100 µM.
On to `C=C1CCC2[C@](C)(CO)[C@H](O)CC[C@@]2(C)[C@@H]1CCOc1ccc(-c2cc(=O)c3cc(C)ccc3o2)cc1` (stereo partly drawn), for which the IC50 in the series with RAW264.7 [1] was > 100 µM.
Consider `C=C1CCC2[C@](C)(CO)[C@H](O)CC[C@@]2(C)[C@@H]1CCOc1cccc2ccccc12` (stereo partly drawn), for which the IC50 with RAW264.7 [1] came out at 44.7 µM.
Turning to `C=C1CCC2[C@](C)(CO)[C@H](O)CC[C@@]2(C)[C@@H]1CCOC(=O)c1cccnc1` (stereo partly drawn), the IC50 with RAW264.7 [1] is > 50 µM.
For `C=C1CCC2[C@](C)(CO)[C@H](O)CC[C@@]2(C)[C@@H]1CCOc1ccc([N+](=O)[O-])cc1` (stereo partly drawn), in the series with RAW264.7 [1], the IC50 was 3.38 µM. Further, the Activity result in the series with RAW264.7 [2] is listed as “Non-Toxic”. Moreover, the inhibition result in the series with RAW264.7 [3] and in the series with RAW264.7 [4] was “Dose-dependent effect” throughout. For the same molecule, in the series on RAW264.7 [5], the “inhibition (INH)” value is recorded as 100%. The inhibition result (in the series with RAW264.7 [6]; in series [7]; with RAW264.7 [8]; in the series on RAW264.7 [9]; in [10]) was “Active” throughout.
In the case of `C=C1CCC2[C@](C)(CO)[C@H](O)CC[C@@]2(C)[C@@H]1CCOC(=O)c1ccccc1` (stereo partly drawn), the IC50 in the series with RAW264.7 [1] is > 100 µM.
Regarding `C=C1CCC2[C@](C)(CO)[C@H](O)CC[C@@]2(C)[C@@H]1CCOc1ccc(Oc2ccccc2)cc1` (stereo partly drawn), the IC50 in the series with RAW264.7 [1] came out at 12.8 µM.
For the molecule `C=C1CCC2[C@](C)(CO)[C@H](O)CC[C@@]2(C)[C@@H]1CCOC(=O)c1ccc([N+](=O)[O-])cc1` (stereo partly drawn), the IC50 in the series on RAW264.7 [1] amounted to 37.3 µM.
`C=C1CCC2[C@](C)(CO)[C@H](O)CC[C@@]2(C)[C@@H]1CCOc1ccc(C(C)(C)C)cc1` (stereo partly drawn): the IC50 with RAW264.7 [1] was 35.8 µM.
As to `C=C1CCC2[C@](C)(CO)[C@H](O)CC[C@@]2(C)[C@@H]1CCn1c(N)nccc1=O` (stereo partly drawn), the IC50 in the series on RAW264.7 [1] is > 100 µM.
For `C=C1CCC2[C@](C)(CO)[C@H](O)CC[C@@]2(C)[C@@H]1CCn1ccnc1` (stereo partly drawn), in the series on RAW264.7 [1], the half-maximal inhibitory concentration (IC50) is > 50 µM.
On the same count and under the same terms, for `C=C1CCC2[C@](C)(CO)[C@H](O)CC[C@@]2(C)[C@@H]1CCn1ccc(=O)[nH]c1=O` (stereo partly drawn) the value was > 100 µM; for `C=C1CCC2[C@](C)(CO)[C@H](O)CC[C@@]2(C)[C@@H]1CCOc1ccccc1O` (stereo partly drawn), 47.7 µM.
The same measure, in the same setting: for `C=C1CC[C@@H]2[C@](C)(CO)[C@H](O)CC[C@@]2(C)[C@@H]1C/C=C1/C(=O)OC[C@H]1O` [ANDROGRAPHOLIDE] the value was 8.81 µM.

These data come from ChEMBL document CHEMBL4382215, “Synthesis of new ent-labdane diterpene derivatives from andrographolide and evaluation of their anti-inflammatory activities” (Eur J Med Chem, 2019).
